Measured values published in ChEMBL document CHEMBL5303300, “EUbOPEN Chemogenomics Library - Multiplex” (2023).
Where “and” joins values, the source holds several entries; their conditions need not be identical. Equal entries are not always repeated.

How the values were obtained:
Assay type in all cases: toxicity, cell-based
U2OS = test: Multiplex assay against U2OS; settings: human, number of replicates 2
Summary of the method: (§1)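 Tubulin, mitochondrial-mass and membrane-permeability phenotypes are per cents of healthy-nucleus cells. Cells were gated by CellPathfinder machine learning into Hoechst high-intensity objects or normal cells, normal cells into healthy, pyknosed or fragmented nuclei, and pyknosed cells into mitotic or apoptotic. Before that, live cells stained at seeding with Hoechst33342, BioTracker Green Microtubule Cytoskeleton Dye, MitoTracker Red and Annexin V Alexa Fluor 680 were imaged on a CQ1 microscope at 37°C and 5% CO2 after compound addition.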

Fibroblast = test: Multiplex assay against human fibroblast; settings: number of replicates 2; summary of the method: as §1
HEK-293T = test: Multiplex assay against HEK293T; settings: human, number of replicates 2; summary of the method: as §1
[1] = 12 h, 1 µM, compound concentration 1 uM
[2] = 12 h, 10 µM, compound concentration 10 uM
[3] = 24 h, 1 µM, compound concentration 1 uM
[4] = 24 h, 10 µM, compound concentration 10 uM
[5] = 48 h, 1 µM, compound concentration 1 uM
[6] = 48 h, 10 µM, compound concentration 10 uM

CS(=O)(=O)c1ccc(C(=O)Nc2cccc(COc3ccc(Br)cc3CNCCO)c2)c(Cl)c1.O=CO
Population Apoptotic (%) (U2OS; [1]): 50% and 66%
Population Healthy Nuclei (%) (U2OS; [1]): 74% and 84%
Population Mitotic Cells (%) (U2OS; [1]): 50% and 33%
Population Apoptotic (%) (U2OS; [2]): 66% and 50%
Population Healthy Nuclei (%) (U2OS; [2]): 73%
Population Mitotic Cells (%) (U2OS; [2]): 33% and 50%
Population Apoptotic (%) (U2OS; [3]): 75% and 87%
Population Healthy Nuclei (%) (U2OS; [3]): 79% and 82%
Population Mitotic Cells (%) (U2OS; [3]): 25% and 12%
Population Pyknosed Nuclei (%) (U2OS; [3]): 15%
Population Apoptotic (%) (U2OS; [4]): 66% and 74%
Population Healthy Nuclei (%) (U2OS; [4]): 59% and 66%
Population Mitotic Cells (%) (U2OS; [4]): 33% and 25%
Population Pyknosed Nuclei (%) (U2OS; [4]): 34% and 27%
Population Apoptotic (%) (U2OS; [5]): 83%
Population Healthy Nuclei (%) (U2OS; [5]): 83% and 88%
Population Mitotic Cells (%) (U2OS; [5]): 36% and 16%
Population Pyknosed Nuclei (%) (U2OS; [5]): 9%
Population Apoptotic (%) (U2OS; [6]): 91% and 85%
Population Healthy Nuclei (%) (U2OS; [6]): 46% and 62%
Population Mitotic Cells (%) (U2OS; [6]): 8%
Population Pyknosed Nuclei (%) (U2OS; [6]): 45% and 27%
Population Apoptotic (%) (Fibroblast; [1]): 37% and 48%
Population Hoechst High Intensity Objects (%) (Fibroblast; [1]): 0%
Population Mitotic Cells (%) (Fibroblast; [1]): 62% and 51%
Total Cell Count (Fibroblast; [1]): 153 and 242
Population Apoptotic (%) (Fibroblast; [2]): 58% and 47%
Population Hoechst High Intensity Objects (%) (Fibroblast; [2]): 0%
Population Mitotic Cells (%) (Fibroblast; [2]): 41% and 52%
Population Pyknosed Nuclei (%) (Fibroblast; [2]): 28%
Total Cell Count (Fibroblast; [2]): 238 and 244
Population Apoptotic (%) (Fibroblast; [3]): 70% and 59%
Population Hoechst High Intensity Objects (%) (Fibroblast; [3]): 0%
Population Mitotic Cells (%) (Fibroblast; [3]): 30% and 40%
Population Pyknosed Nuclei (%) (Fibroblast; [3]): 20% and 18%
Total Cell Count (Fibroblast; [3]): 148 and 236
Population Apoptotic (%) (Fibroblast; [4]): 80% and 67%
Population Hoechst High Intensity Objects (%) (Fibroblast; [4]): 2% and 0%
Population Mitotic Cells (%) (Fibroblast; [4]): 20% and 32%
Population Pyknosed Nuclei (%) (Fibroblast; [4]): 28%
Total Cell Count (Fibroblast; [4]): 232 and 267
Population Apoptotic (%) (Fibroblast; [5]): 80% and 74%
Population Hoechst High Intensity Objects (%) (Fibroblast; [5]): 0%
Population Mitotic Cells (%) (Fibroblast; [5]): 19% and 25%
Population Pyknosed Nuclei (%) (Fibroblast; [5]): 16% and 15%
Total Cell Count (Fibroblast; [5]): 153 and 246
Population Apoptotic (%) (Fibroblast; [6]): 85% and 77%
Population Hoechst High Intensity Objects (%) (Fibroblast; [6]): 2% and 0%
Population Mitotic Cells (%) (Fibroblast; [6]): 22%
Total Cell Count (Fibroblast; [6]): 247 and 259
Population Apoptotic (%) (HEK-293T; [1]): 64% and 58%
Population Healthy Nuclei (%) (HEK-293T; [1]): 78% and 83%
Population Mitotic Cells (%) (HEK-293T; [1]): 35% and 41%
Total Cell Count (HEK-293T; [1]): 423 and 657
Population Apoptotic (%) (HEK-293T; [2]): 66%
Population Healthy Nuclei (%) (HEK-293T; [2]): 81% and 80%
Population Mitotic Cells (%) (HEK-293T; [2]): 33%
Total Cell Count (HEK-293T; [2]): 566 and 616
Population Apoptotic (%) (HEK-293T; [3]): 42% and 53%
Population Healthy Nuclei (%) (HEK-293T; [3]): 83% and 80%
Population Mitotic Cells (%) (HEK-293T; [3]): 57% and 46%
Total Cell Count (HEK-293T; [3]): 974 and 659
Population Apoptotic (%) (HEK-293T; [4]): 65% and 72%
Population Healthy Nuclei (%) (HEK-293T; [4]): 78% and 75%
Population Mitotic Cells (%) (HEK-293T; [4]): 34% and 28%
Total Cell Count (HEK-293T; [4]): 498 and 611
Population Apoptotic (%) (HEK-293T; [5]): 36% and 25%
Population Healthy Nuclei (%) (HEK-293T; [5]): 82% and 85%
Population Mitotic Cells (%) (HEK-293T; [5]): 63% and 75%
Total Cell Count (HEK-293T; [5]): 1468 and 2063
Population Apoptotic (%) (HEK-293T; [6]): 82%
Population Healthy Nuclei (%) (HEK-293T; [6]): 77% and 78%
Population Mitotic Cells (%) (HEK-293T; [6]): 36% and 17%
Total Cell Count (HEK-293T; [6]): 828 and 933
